Compounds with a hit are over-represented: about 3.4% of the library has one in this group of screens.
APOBEC3G inh = inhibitors of human APOBEC3G DNA deaminase; Q9HC16; recombinant A3G, ssDNA deamination FAM/TAMRA fluorescence; inhibition, % at 20 µM; 330,000 tested, 0.28% active; AID 493012;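 active = inhibition of at least 40% at 20 µM, with no more than 30% in the related APOBEC3A deaminase screen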
Arr AP2 block = inhibitors of human beta-arrestin and AP2 interaction; FITC-arrestin peptide / GST-AP2 beads, flow cytometry; AP2 beta2 appendage carries R879A mutation; 340,000 tested, 0.31% active; inhibition, % at 10 µM; AID 504490;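 active = inhibition above a set limit, near 3 SD of compounds lacking own fluorescence, cut at about 54% in these data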
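System: GST-AP2 R879A glutathione beads. Medium: PBS with 0.05% Tween 20 and 0.1% BSA. Also added: FITC-arrestin peptide, 50 nM. Incubation: 12 min plus 1 h, RT. Measured by: high-throughput flow cytometry of beads, ex 488, em 535 nm. Evaluation: percent drop in bead-associated FITC signal.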
A3A deaminase = blocks human APOBEC3A ssDNA deamination; recombinant A3A, FAM/TAMRA ssDNA deamination fluorescence; inhibition, % at 20 µM; 330,000 tested, 0.41% active; AID 493011;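 active = at least 40% inhibition at 20 µM here, with at most 30% in a related deaminase screen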
Target sequence (P31941 whole entry, looked up): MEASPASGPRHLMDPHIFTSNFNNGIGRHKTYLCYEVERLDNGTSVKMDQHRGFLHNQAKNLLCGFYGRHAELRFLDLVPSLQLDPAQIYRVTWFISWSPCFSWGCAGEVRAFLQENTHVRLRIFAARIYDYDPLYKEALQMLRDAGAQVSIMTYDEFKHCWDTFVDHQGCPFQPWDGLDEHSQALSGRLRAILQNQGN
UCH37 DUB inh = blocks the human deubiquitinase UCH37; purified proteasome/UCH37, Ub-AMC cleavage fluorescence; Q9Y5K5; inhibition, % (no concentration beside the values); 330,000 tested, 0.33% active;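 active = mean inhibition over replicate wells above about 20%, limit read from the data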
Target sequence (Q9Y5K5 whole entry, looked up): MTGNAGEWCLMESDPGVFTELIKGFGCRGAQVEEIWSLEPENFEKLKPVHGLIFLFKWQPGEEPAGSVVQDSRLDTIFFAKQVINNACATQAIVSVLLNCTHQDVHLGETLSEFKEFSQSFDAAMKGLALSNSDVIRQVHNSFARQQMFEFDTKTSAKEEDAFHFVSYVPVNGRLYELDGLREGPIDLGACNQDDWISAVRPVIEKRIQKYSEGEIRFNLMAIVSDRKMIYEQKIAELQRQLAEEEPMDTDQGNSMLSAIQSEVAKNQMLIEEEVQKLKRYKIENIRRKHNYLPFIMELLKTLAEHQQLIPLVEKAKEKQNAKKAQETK
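system = Proteasome-associated human UCH37 deubiquitinase | amount = 0.15 nM proteasome as dispensed | medium = pH 7.4 Tris-HCl (50 mM) with ovalbumin, ATP-MgCl2, DTT | incubation = 30 min preincubation with enzyme, 25 min cleavage at room temperature | detection = AMC fluorescence 355/460 nm | read-out basis = percent inhibition | controls = no-proteasome and no-compound wells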
AHR activator = activates the human aryl hydrocarbon receptor. P35869. AHR-responsive luciferase reporter cells, luminescence. activation, % at 5 µM. 320,000 tested, 2.5% active; in the data active = activation above about 47%
PolyA inh = inhibitors of polyadenylation in S. cerevisiae; AID 1875; activity score, % at 12 µM; 300,000 tested, 0.02% active; S. cerevisiae SKY197-pL101 polyadenylation reporter, beta-gal luminescence; efflux-impaired pdr1/pdr3 knockout yeast; score 100 = 6 SD above DMSO;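 active = lowest replicate activity score at least 50, where 100 means six control SD above control mean; inconclusive = lowest score under 50 but half or more replicates reach 50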;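 also: yeast exposed to compound for 9 h at 30 °C; higher score means more reporter readthrough which indicates perturbed polyadenylation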
Arr AP2 CP1 = inhibitors of human beta-arrestin and AP2 interaction | inhibition, % at 10 µM | shares compounds with Arr AP2 block | GST-AP2 beads, FITC arrestin peptide binding, flow cytometry; GST-fused beta2-adaptin appendage, R879A mutant | AID 504908 | 1,300 tested, 2% active;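 active = inhibition above a set limit, roughly 3 SD of non-fluorescent compound noise, cut at about 38% in these data; inactive = inhibition at or below that limit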;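 also: loss of bead fluorescence from 50 nM FITC arrestin peptide bound to appendage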
GST-FITC bead = GST-GSH bead binding interference, counter-screen | shares compounds with Arr AP2 block | GST-fluorescein binding to GSH beads, fluorescence | inhibition, % at 10 µM | 1,300 tested, 2% active;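 active = inhibition above 50%, about 3 SD of the inhibition seen with non-fluorescent compounds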;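 also: fluorescein maleimide labelled GST captured on 4 micron glutathione beads; higher means more loss of bead fluorescence from quenching or blocked binding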
A number is an active result; i = inactive; ? = inconclusive; nt = not tested or not shown.

SMILES | APOBEC3G inh | Arr AP2 block | A3A deaminase | UCH37 DUB inh | AHR activator | PolyA inh | Arr AP2 CP1 | GST-FITC bead
COc1cc(NC(C)CCc2ccccc2)cc(OC)c1OC (stereo unspecified) | i | i | i | i | i | i | nt | nt
COCc1cc(C)n(CC(=O)NN=Cc2ccc(-c3ccc(Cl)c(C(=O)O)c3)o2)c(=O)c1C#N | nt | nt | nt | i | nt | nt | nt | nt
COc1ccc(-c2cc3ccc(OC)cc3cn2)cc1 | i | i | i | i | i | nt | nt | nt
CCN(CC)Cc1c(O)ccc2c(=O)c(Oc3ccccc3OC)coc12 | i | 56 | i | i | i | i | i | i
COc1cc(C(=O)O)nc2ccccc12 | i | 56 | i | i | i | i | i | i
Cc1c(Cl)cccc1NC(=O)Nc1cnccn1 | i | i | i | i | i | i | i | i
CCOC(=O)c1c(-c2cccs2)csc1NC(=O)c1ccncc1 | i | i | i | i | i | i | nt | nt
O=C(CCSc1ccc(Cl)cc1)N1CCN(S(=O)(=O)c2ccccc2)CC1 | i | i | i | i | i | nt | nt | nt
CCOC(=O)C1=C(COC(=O)/C=C/c2ccccc2)NC(=O)NC1C (stereo unspecified) | i | i | i | nt | i | i | nt | nt
CC1CC(=NNC(=O)c2ccc(CSc3nc4ccccc4[nH]3)cc2)CC(C)(C)C1 (stereo unspecified) | nt | nt | nt | i | nt | nt | nt | nt
CC(=NO)C(=O)NCc1ccncc1 | nt | nt | nt | i | nt | nt | nt | nt
C=CCn1c(=C2C(=O)N(CC)C(=S)N2c2ccccc2)sc(=C2SC(C)=C(C)N2CC)c1=O | nt | nt | nt | i | nt | nt | nt | nt
CCOc1ccc(C(=O)NCC(=O)NNC(=O)C2COc3ccccc3O2)cc1OCC (stereo unspecified) | i | 65.1 | i | i | i | i | i | i
COc1ccc(OCC(=O)Nn2c(-c3ccc(OC)cc3)nc3ccccc3c2=O)cc1 | i | i | i | i | i | i | nt | nt
CCOC(=O)C1CCN(c2cc3c(cc2NC(=O)c2ccc(F)cc2)n(C)c(=O)n3C)CC1 | i | i | i | i | i | i | i | i
O=C(Nc1cccc(C(F)(F)F)c1)c1cccnc1NCCc1ccccc1 | i | i | i | i | i | i | nt | nt
Fc1cccc(Cl)c1C=NNc1ccccn1 | nt | nt | nt | i | nt | nt | nt | nt
COc1ccc(CC(=O)Nc2cc3oc4ccccc4c3cc2OC)cc1 | i | i | i | i | i | i | i | i
O=[N+]([O-])c1cccc(C(=Nc2ccccc2)NO)c1 | i | i | i | i | i | i | nt | nt
O=C(NN=Cc1ccccn1)c1cc(C2CC2)nc2ccccc12 | nt | nt | nt | i | nt | nt | nt | nt
Cc1cc(C2=NNC(=NC3CC3)SC2)c(C)n1-c1ccccc1 | nt | i | nt | i | nt | i | nt | nt
O=C(Oc1cccc(C(=S)N2CCCCC2)c1)c1ccccc1 | i | 56 | i | i | i | i | i | i
COc1cc(OC)cc(C(=O)O/N=C(\N)c2ccccn2)c1 | i | 55 | i | i | i | i | i | i
O=C(NN=Cc1ccccc1OC(=O)N1CCOCC1)c1cccs1 | nt | nt | nt | i | nt | nt | nt | nt
S=c1[nH]ncn1N=Cc1cccs1 | nt | nt | nt | i | nt | nt | nt | nt
SMILES | APOBEC3G inh | Arr AP2 block | A3A deaminase | UCH37 DUB inh | AHR activator | PolyA inh | Arr AP2 CP1 | GST-FITC bead
CC(C)(C)OC(=O)COc1ccc(C=NNC(=O)CN2CCCCC2)cc1 | nt | nt | nt | i | nt | nt | nt | nt
O=C(Cn1c(=O)[nH]c2ccccc2c1=O)Nc1ccc2c(c1)OCO2 | i | i | i | i | i | i | i | i
Cc1ccccc1C=NNC(=O)c1sccc1C | nt | nt | nt | i | nt | nt | nt | nt
COc1ccc(-c2csc(NC(=O)c3c(OC)cccc3OC)n2)cc1 | i | i | i | i | i | i | nt | nt
COc1c2ccoc2nc2c(OC)cccc12 | i | i | i | i | i | i | nt | nt
Cc1ccc(-c2c(C(=O)N/N=C/c3cccs3)nnn2-c2nonc2N)cc1 | i | i | i | nt | i | i | nt | nt
CNC(=S)N1CCN(c2c(F)cc3c(=O)c(C(=O)O)cn(C4CC4)c3c2OC)CC1C (stereo unspecified) | i | 68 | i | i | i | i | i | i
O=C(NC1CCN(Cc2ccccc2)CC1)c1ccc(S(=O)(=O)NCc2ccco2)cc1 | i | i | i | i | i | i | nt | nt
Cc1cccc(N=Cc2ccccn2)n1 | nt | nt | nt | i | nt | nt | nt | nt
Cc1ccc(C=NNC(=O)CN2CCN(S(=O)(=O)c3ccc(Br)cc3)CC2)s1 | nt | nt | nt | i | nt | nt | nt | nt
Cc1no[n+]([O-])c1COc1cccc(/C=C2\N=C(c3ccccc3)OC2=O)c1 | i | 68 | i | i | i | i | i | i
O=[N+]([O-])c1ccc(CN2CCN(c3ccc4ccccc4n3)CC2)cc1 | i | 54.2 | i | i | i | i | i | i
Cc1nc2c(-c3ccccc3)c(C)nn2c(N)c1-c1ccccc1 | i | i | i | i | i | i | nt | nt
O=C(NCC1CCCO1)c1ccc(-c2ccccc2Cl)o1 (stereo unspecified) | i | 62.2 | i | i | i | i | i | i
O=C(NN=C/C=C\c1cccc([N+](=O)[O-])c1)c1cccnc1 | nt | nt | nt | i | nt | nt | nt | nt
Cc1ccc(-n2c(SCC(=O)Nc3cc(C)on3)nc3c([nH]c4ccccc43)c2=O)cc1 | i | 92 | i | i | i | i | i | i
CC(C)C(NC(=O)c1ccc2c(c1)OCO2)C(=O)N/N=C/c1cccs1 (stereo unspecified) | i | i | i | nt | i | ? | nt | nt
CC1CCCN(C2(O)C(=O)Nc3ccc(Cl)cc32)C1 (stereo unspecified) | i | 57 | i | i | i | i | i | i
O=[N+]([O-])c1ccc(N2CCN(Cc3ccccc3)CC2)nc1 | i | i | i | i | i | i | nt | nt
Cc1ccc(C=NNC(=O)c2cccc(S(=O)(=O)Nc3ccccc3Cl)c2)s1 | nt | nt | nt | i | nt | nt | nt | nt
Cc1cccc(-c2n[nH]c(=S)n2N=Cc2cccs2)c1 | nt | nt | nt | i | nt | nt | nt | nt
CCOc1ccc(-c2c(C(=O)N/N=C/c3cccs3)nnn2-c2nonc2N)cc1 | i | 61 | i | nt | i | i | i | i
O=C(Nc1cccnc1Cl)c1ccc(Cl)cc1 | i | i | i | i | i | i | nt | nt
CN1c2ccccc2N(C)C1(C)c1ccccc1 | nt | 67 | nt | i | i | i | 62 | i
Cc1cc(NC(=O)c2ccc(F)cc2F)n(-c2nc3ccccc3[nH]2)n1 | i | i | i | i | i | i | i | i
CCNc1ccc2noc3c2c1C(=O)c1ccccc1-3 | i | 63 | i | i | i | i | i | 91
O=C(CCNC(=O)c1ccc(Cl)cc1)NCCC1=CCCCC1 | i | 64 | i | i | i | i | i | i
